Assay outcomes: PubChem, The Scripps Research Institute Molecular Screening Center
Shown are actives, neighbours in structure and some others; about 4.5% of the full set was active somewhere.
OX1R antag-1: OX1R (human) antagonism; O43613; inhibition, % at 6.6 µM; OX1R-expressing cells, FRET antagonist read-out; AID 485270; 330,000 tested, 1.8% active; in the data active = inhibition mostly above about 38%, no sharp cut-off; inactive = mostly below about 40%;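 note: 0% = agonist challenge alone and 100% = reference antagonist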
TAAR1 antag: human TAAR1 antagonism | Q96RJ0 | CHO RD-HGA16 TAAR1, Fluo-8 calcium fluorescence, antagonist | inhibition, % at 3 µM | 360,000 tested, 1.5% active | AID 624466;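 active = inhibition above a per-plate cutoff, the mean inhibition of test compounds on that plate plus 3 SD, cut at about 49% in these data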;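 note: 0% = DMSO plus EC80 beta-PEA response and 100% = DMSO alone without agonist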
Target sequence (Q96RJ0 whole entry, looked up): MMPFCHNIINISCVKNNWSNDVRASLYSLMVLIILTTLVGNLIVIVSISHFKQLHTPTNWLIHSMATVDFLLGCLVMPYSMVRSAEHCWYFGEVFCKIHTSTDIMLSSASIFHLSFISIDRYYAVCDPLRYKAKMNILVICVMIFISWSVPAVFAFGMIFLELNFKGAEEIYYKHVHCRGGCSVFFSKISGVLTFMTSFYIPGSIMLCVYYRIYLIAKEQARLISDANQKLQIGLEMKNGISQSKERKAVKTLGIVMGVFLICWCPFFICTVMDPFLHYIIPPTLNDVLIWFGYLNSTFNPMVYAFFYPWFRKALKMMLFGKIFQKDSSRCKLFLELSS
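Test system – hTAAR1-expressing CHO RD-HGA16 cells, Gα16-coupled · Reagent – β-PEA at EC80 concentration, post-compound challenge · Compound dosing – 3 µM, single point · Timing – 140 s kinetic read after compound, 140 s after agonist · Detection – Fluo-8 intracellular calcium dye fluorescence, real-time kinetic reads · Control set – DMSO and EC80 PEA controls · Repeats – n of 1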
CHO parental Ca: counter-screen for OX1R antagonists: effect in parental CHO cells; parental CHO-K1, ATP-induced calcium, Fluo-8 fluorescence; inhibition, % at 5.6 µM; 330,000 tested, 0.63% active;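 active = inhibition above that plate's mean sample inhibition plus 3 SD, cut at about 26% in these data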;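 note: 0% = ATP-challenged DMSO wells and 100% = DMSO wells without ATP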
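Test system: parental CHO cells; detection: calcium-sensitive Fluo-8 fluorescence; evaluation: percent inhibition of calcium signal; also added: ATP as calcium-mobilizing challenge; repeats: one well per compound; control set: ATP-challenged DMSO wells low, unchallenged DMSO wells high; compound: single nominal dose of 5.6 µM per compound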
GPR7 antag: antagonists of human GPR7 (neuropeptides B/W receptor 1); 290,000 tested, 1.1% active; inhibition, % at 4.4 µM; GPR7-expressing cells, fluorescence antagonist assay; in the data active = inhibition above about 16%, passing the limit was not always enough;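 note: cells stimulated with the agonist NPW; 0% = agonist with vehicle and 100% = vehicle without agonist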
Target sequence (P48145 whole entry, looked up): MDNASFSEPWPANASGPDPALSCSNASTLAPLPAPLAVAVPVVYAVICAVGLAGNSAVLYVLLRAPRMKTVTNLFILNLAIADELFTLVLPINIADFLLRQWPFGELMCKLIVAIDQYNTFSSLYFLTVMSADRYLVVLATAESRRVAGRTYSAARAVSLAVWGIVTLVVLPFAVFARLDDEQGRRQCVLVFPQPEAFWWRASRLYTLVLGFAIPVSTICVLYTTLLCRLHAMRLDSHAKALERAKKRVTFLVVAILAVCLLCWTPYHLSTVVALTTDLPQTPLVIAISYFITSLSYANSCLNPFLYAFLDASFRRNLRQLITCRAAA
OX1R antag-2: blocks the human orexin 1 receptor; inhibition, % at 5 µM; AID 434989; 330,000 tested, 0.43% active; CHO/OX1R cells, Fluo-8 calcium fluorescence, orexin A;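 active = inhibition above its plate's threshold, mean inhibition of all tested compounds on the plate plus 3 SD, cut at about 37% in these data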;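 note: 0% = orexin A challenge wells and 100% = SB-334867-A antagonist wells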
TAAR1 ag: human TAAR1 agonism; activation, % at 3 µM; 360,000 tested, 0.99% active; CHO RD-HGA16 TAAR1, Fluo-8 calcium fluorescence; vehicle wells 0%, saturating PEA agonist 100%;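 active = activation above the mean activation of all test compounds in the run plus 3 SD, cut at about 38% in these data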
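Test system: RD-HGA16 (CHO) cells co-expressing Gα16 and hTAAR1; dosing: one-point dosing at 3 µM (nominal); timing: 17-24 h seeding, 75 min 37 °C dye, 30 min RT; signal: kinetic Fluo-8 calcium fluorescence; read-out basis: % activation relative to PEA EC100 response; controls: DMSO and PEA EC100; replicates: n 1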
TAAR1 ag conf: human TAAR1 agonism, confirmed; shares compounds with TAAR1 ag; CHO RD-HGA16 TAAR1, Fluo-8 calcium fluorescence; scaled: DMSO 0%, maximal phenethylamine 100%; activation, % at 3 µM; 2,400 tested, 82% active;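 active = activation above a cutoff set at the run's mean compound activation plus 3 SD, cut at about 39% in these data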
Ga16 nonsel ag: nonselective agonist in parental cells, TAAR1 agonist counter-screen | activation, % at 3 µM | shares compounds with TAAR1 ag | 2,400 tested, 50% active | CHO-Ga16 parental, Fluo-8 calcium fluorescence; normalized to maximal ATP response, DMSO zero;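 active = activation above the run cutoff, the mean activation over all tested wells plus 3 SD, cut at about 12% in these data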;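 note: 0% = DMSO wells and 100% = maximal ATP response on the peak over basal ratio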
TAAR1 desensitize: human TAAR1 agonist that also desensitizes the receptor; shares compounds with TAAR1 ag; inhibition, % at 3 µM; 2,400 tested, 46% active; CHO RD-HGA16 hTAAR1, Fluo-8 calcium, beta-PEA response inhibition; AID 651951;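 active = inhibition above the run cutoff, the mean inhibition of all test compounds plus 3 SD, cut at about 49% in these data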;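 note: beta-PEA stimulus applied at its EC80; loss of beta-PEA calcium signal after compound pretreatment read as receptor desensitization; 0% = DMSO with beta-PEA at EC80 and 100% = DMSO alone without agonist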
Ga16 antag count: nonselective Ga16 antagonist in TAAR1 agonist counter-screen. shares compounds with TAAR1 ag. CHO-Ga16 ATP-induced calcium, Fluo-8 fluorescence. inhibition, % at 3 µM. 2,400 tested, 39% active;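 active = inhibition above the plate's mean compound inhibition plus 3 SD, computed per plate, cut at about 22% in these data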;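 note: 0% = EC80 ATP with DMSO and 100% = DMSO wells without ATP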
The depositor's hits bear a star; nt = no result given; ! = not confirmed by another sample.

SMILES | OX1R antag-1 | TAAR1 antag | CHO parental Ca | GPR7 antag | OX1R antag-2 | TAAR1 ag | TAAR1 ag conf | Ga16 nonsel ag | TAAR1 desensitize | Ga16 antag count
CC(=O)c1cccc(NC(=O)C2Cc3c(-c4cccc(C(N)=O)c4)ccnc3O2)c1 (stereo not drawn) | nt | 8 | nt | nt | nt | 4 | nt | nt | nt | nt
O=C(NCc1ccco1)c1cccc2c1C(=O)c1ccc(N3CCC(N4CCCCC4)CC3)cc1S2(=O)=O | nt | -19 | nt | nt | nt | 2 | nt | nt | nt | nt
CC(=O)c1c(C)[nH]c(C(=O)CN2CCN(S(=O)(=O)c3ccccc3[N+](=O)[O-])CC2)c1C | 3 | 21 | -10 | nt | 25 | 23 | nt | nt | nt | nt
COc1ccc(Sc2ccc(NC(=O)c3ccccc3Cl)cc2C#N)cc1 | 17 | 20 | 21 | 5 | 15 | 7 | nt | nt | nt | nt
O=C(CCCC(=O)c1ccccc1)NCCc1ccccc1 | 9 | 75* | -12 | -7 | -17 | 47* | 50* | 15* | 90* | 14
Cc1cc(C2=NNC(=NCCc3ccccc3)SC2)c(C)n1CC1CCCO1 (stereo not drawn) | 10 | 68* | -2 | 1 | -20 | 83* | 85* | 4 | 57* | 20
N=c1c2c(-c3ccccc3)c(-c3ccccc3)n(Cc3ccccc3)c2ncn1CCCn1ccnc1 | 13 | -19 | -31 | -3 | -11 | 61* | 49* | 15* | 10 | 13
CC(CC(=O)Nc1ccc2c(c1)c(=O)n(C)n2-c1cccs1)c1ccccc1 (stereo not drawn) | nt | 23 | nt | nt | nt | 10 | nt | nt | nt | nt
OC[C@@H]1CN(Cc2ccc3c(c2)OCO3)C[C@H](n2cnc3c(N4CCOCC4)ncnc32)O1 | nt | -10 | nt | nt | nt | 3 | nt | nt | nt | nt
C1CCN(CC2CCCCN2)CC1 (stereo not drawn) | nt | -7 | nt | nt | nt | 0 | nt | nt | nt | nt
Oc1ccc(CN2CCc3ccccc3C2)c2cccnc12 | 5 | 62* | -13 | -1 | -15 | 81* | 77* | 0 | 24 | 6
Cc1cc(OCC(=O)NNC(=S)NC(=O)c2ccc(Br)o2)ccc1Cl | nt | 66* | nt | -4 | nt | 121* | 98* | 73* | 75* | 56*
COc1ccc(NC(=O)COC(=O)c2cc(OC)c(OC)c(OC)c2)c([N+](=O)[O-])c1 | 27 | -9 | -15 | -10 | -21 | 4 | nt | nt | nt | nt
COC(=O)CC(c1ccccc1F)N1Cc2ccccc2C1=O (stereo not drawn) | 7 | -6 | -23 | -8 | -27 | 1 | nt | nt | nt | nt
CCCC(=O)c1ccc2c(c1)OCCO2 | 14 | -1 | 17 | 0 | -5 | 5 | nt | nt | nt | nt
Cc1nn(Cc2ccc(Cl)cc2)c(C)c1NC(=O)c1cc(-c2ccco2)on1 | 16 | 85* | 0 | 0 | 1 | 65* | 32 | 16* | 56* | 43*
CC1(c2ccc(Cl)cc2)NC(=O)N(CC(=O)Nc2ccc3c(c2)OCO3)C1=O (stereo not drawn) | nt | 36 | nt | nt | nt | 59* | 77* | 24* | 54* | 24*
Nc1nonc1-n1nnc(C(=O)N/N=C/c2ccco2)c1-c1ccccc1 | 30 | -6 | -12 | -8 | -16 | 100* | 72* | 47* | 12 | 0
O=C(N=Nc1c(O)n(C2OC(=O)c3ccccc32)c2ccccc12)c1ccc(O)cc1 (stereo not drawn) | 13 | 35 | -14 | 27 | -5 | 71* | 8 | 8 | 14 | 19
COc1cccc(NC(=O)C(=O)NCC(c2ccco2)N2CCc3ccccc3C2)c1 (stereo not drawn) | 16 | -21 | -16 | nt | -13 | 11 | nt | nt | nt | nt
Cc1cccc(NS(=O)(=O)c2ccc(C3CCCCC3)cc2)c1 | 0 | 55* | 48* | -10 | 51* | 59* | 38* | 8 | 48 | 37*
OC[C@@H]1CN(Cc2ccc3c(c2)OCO3)C[C@H](n2cnc3c(N4CCCC4)ncnc32)O1 | nt | -16 | nt | nt | nt | 2 | nt | nt | nt | nt
C=CCN1CN(CCc2ccccc2)CNC1=S | 11 | 5 | -10 | -3 | -5 | 55* | 81* | 15* | 46 | 2
O=c1c2ccccc2sn1-c1ccc(F)cc1 | 21 | 22 | 8 | nt | 1 | 57* | 30 | 31* | 17 | 15
CCC(=NCCc1ccccc1)C1=C(O)CCC1=O | 18 | 87* | -20 | -13 | -10 | 87* | 104* | 2 | 93* | -3
SMILES | OX1R antag-1 | TAAR1 antag | CHO parental Ca | GPR7 antag | OX1R antag-2 | TAAR1 ag | TAAR1 ag conf | Ga16 nonsel ag | TAAR1 desensitize | Ga16 antag count
C[C@@H]1CCCCO[C@@H](CN(C)C(=O)Nc2ccc(C(F)(F)F)cc2)[C@@H](C)CN([C@H](C)CO)C(=O)c2cc(NS(=O)(=O)c3ccc(Cl)cc3)ccc2O1 | nt | 4 | nt | nt | nt | 2 | nt | nt | nt | nt
CC(=O)Nc1cccc(-c2cc(NC=O)c3ncc(-c4cccc(C(C)=O)c4)n3c2)c1 | nt | 26 | nt | nt | nt | 7 | nt | nt | nt | nt
N#C/C(=C\c1ccc(N2CCCCC2)o1)C(=O)Nc1cccc(Br)c1 | 31 | 101* | 83* | 11 | 92* | 189* | 93* | 143* | 87* | 90*
Cn1c2ccccc2c(=O)c2ccc(NCCc3cccs3)cc21 | 40 | 63* | -3 | nt | 6 | 49* | 55* | 5 | 51* | 32*
CCCOC(=O)c1ccc(Oc2c(-c3ccc(OC)cc3O)n[nH]c2C)cc1 | 5 | 30 | -25 | -22 | -20 | 3 | nt | nt | nt | nt
CNC(C)C(=O)NC(C(=O)NC(C)C(=O)Nc1cccc2ccccc12)C(C)C (stereo not drawn) | nt | -5 | nt | nt | nt | 3 | nt | nt | nt | nt
O=C(CCCCCNc1nc(=S)[nH]c2ccccc12)NCc1ccccc1Cl | 20 | -4 | -28 | -4 | -37 | 7 | nt | nt | nt | nt
Cc1ccc(S(=O)(=O)N2CCN(C(=O)COC(=O)c3ccc(Cl)c(S(N)(=O)=O)c3)CC2)c(C)c1 | nt | 10 | nt | nt | nt | 1 | nt | nt | nt | nt
Cc1c(Br)c([N+](=O)[O-])nn1CC(=O)N1CCc2ccccc2C1 | 29 | -22 | -6 | -3 | -24 | 63* | 60* | 2 | 15 | 7
O=C1C(Cl)=C(NC(=O)c2ccccc2)C(=O)C(Cl)=C1NC(=O)c1ccccc1 | 48* | 69* | 5 | -34 | 12 | 53* | 36 | 21* | 55* | 49*
O=C(N[C@H](C(=O)N1CCC[C@H]1C(=O)NCCc1ccccc1Cl)c1ccccc1)c1cccs1 | nt | nt | nt | nt | nt | nt | nt | 5 | nt | 10
O=C(CN1CCN(S(=O)(=O)c2ccccc2C(F)(F)F)CC1)NCc1cccs1 | 7 | -9 | -14 | nt | -6 | 2 | nt | nt | nt | nt
Cn1c(=O)ccc2ccccc21 | nt | 8 | nt | nt | nt | 0 | nt | nt | nt | nt
COc1ccc2[nH]c(=O)c(C(c3nnnn3CC3CCCO3)N3CCc4ccccc4C3)cc2c1 (stereo not drawn) | 12 | 9 | -16 | -7 | -25 | 61* | 55* | 6 | 15 | 21
